Dynein transport: blocks dynein driven cargo transport along microtubules; z-score, hits read low; 0.47% of 220,000 active; 3617.4 mouse cells, GR-EGFP nuclear translocation imaging; test concentration mostly 20 µM; stimulated with dexamethasone, 1 µM; stronger effect = lower value;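 active = plate z-score of nuclear minus cytoplasmic receptor signal below a set negative limit, without overly bright fluorescence or cell loss, cut at about -3.5 in these data, passing the limit was not always enough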;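 note: z-score of nuclear minus cytoplasmic ring GR-EGFP intensity difference per well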
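Schedule: 48 h induction, then 1 h compound, then 30 min agonist, 37 °C. Buffer or medium: tetracycline-free induction medium containing charcoal-stripped FBS. Reagent: 1.0 µM final dexamethasone stimulus. Evaluation: nuclear versus cytoplasmic GR-EGFP signal, averaged per well. Signal: high-content fluorescence imaging after fixation.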
MEKK3 PB1 HTS: modulators (inhibitors or enhancers) of MEK5 binding to human MEKK3 PB1 domain; Q99759; bead-based flow cytometry, Alexa488-MEK5 binding to MEKK3; actives lie on both sides; 0 = blocked by unlabeled MEK5, 100 = vehicle; binding response (% of control), % at 10 µM; 1.4% of 290,000 active;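 active = binding response more than 3 SD above or below the average of its plate-row segment, actives on both sides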;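 note: Alexa488 bead fluorescence after subtracting the streptavidin-only scavenger bead signal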
Beta2AR agonist: agonists of human beta-2 adrenergic receptor inducing internalization | Am2.2-beta2AR cells, FAP receptor internalization, flow cytometry | response, % (test concentration not listed) | 0.43% of 340,000 active | AID 504454;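 active = response above a set limit, near 3 SD of response in nonfluorescent compounds, cut at about 42% in these data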
Target sequence (P07550 whole entry, looked up): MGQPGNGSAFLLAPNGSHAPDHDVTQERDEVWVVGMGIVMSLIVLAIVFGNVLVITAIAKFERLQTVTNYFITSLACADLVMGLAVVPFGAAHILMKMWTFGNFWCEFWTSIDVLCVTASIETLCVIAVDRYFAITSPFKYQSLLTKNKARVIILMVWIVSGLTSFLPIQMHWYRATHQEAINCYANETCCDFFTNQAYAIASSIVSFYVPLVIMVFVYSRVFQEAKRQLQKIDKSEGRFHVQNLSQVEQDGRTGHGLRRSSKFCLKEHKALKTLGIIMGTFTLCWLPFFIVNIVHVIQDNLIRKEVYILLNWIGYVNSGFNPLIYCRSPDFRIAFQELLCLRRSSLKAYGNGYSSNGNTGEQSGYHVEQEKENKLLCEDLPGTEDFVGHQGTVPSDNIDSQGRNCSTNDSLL
MEKK2 mut-MEK5: signal of MEK5 binding to mutant human MEKK2 PB1 domain. bead flow cytometry, Alexa488-MEK5 binding to MEKK2 mutant. percent response, % at 10 µM. 0.35% of 290,000 active. AID 1530; in the data active = percent response above about 24%, passing the limit was not always enough
MEKK2wt PB1 HTS: raises or lowers MEK5 binding to wildtype human MEKK2 PB1 domain; 1.1% of 290,000 active; bead flow cytometry, Alexa488-MEK5 binding to MEKK2 WT; actives lie on both sides; binding response (% of control), % at 10 µM; AID 1531; Q9Y2U5; in the data active = binding response below about 67% or above about 130%
ATG4B inhibitor: ATG4B (human) cysteine protease inhibition; Q9Y4P1; ATG4B cleavage of LC3-PLA2, NBD-HPC fluorescence, 1 h; inhibition, % at 8.33 µM; 0.51% of 340,000 active; AID 504462; in the data active = inhibition above about 40%
A number is an active result; . = inactive; / = no result shown; [ ] = another dose, or the depositor's remark. A selection: hits, their analogues and other compounds. The true share with any hit is near 2.9%.

SMILES | Dynein transport | MEKK3 PB1 HTS | Beta2AR agonist | MEKK2 mut-MEK5 | MEKK2wt PB1 HTS | ATG4B inhibitor
CCCCC(Sc1nc(C)c(Cc2ccccc2)c(=O)[nH]1)C(=O)O (stereo unspecified) | / | . | . | . | . | .
CCN1CCN(CCCNC(=O)c2ccc(/C=C3/Sc4ccccc4N(Cc4ccccc4F)C3=O)cc2)CC1 | . | . | 47.3 | . | 177.0 | .
COc1ccc2c(-c3ccc(S(N)(=O)=O)cc3)c(-c3ccc(S(C)(=O)=O)cc3)sc2c1 | / | / | . | / | / | .
CCOc1ccc(N(CC(=O)N/N=C(\C)c2cccc(NC(C)=O)c2)S(=O)(=O)c2ccccc2)cc1 | / | . | . | . | . | .
COc1ccc(C)cc1NC(=O)CNc1ccccc1CN(C)C1CCCCC1 | . | . | . | . | . | .
O=C(Oc1ccccc1)c1cccc2cccc(C(=O)Oc3ccccc3)c12 | . | . | . | . | . | .
CC(=O)Oc1ccccc1C(=O)C=Cc1cccc([N+](=O)[O-])c1 | / | / | 65 | / | / | .
CCCCCCCCOC(=O)c1cc([N+](=O)[O-])c(Sc2ncnc3nc[nH]c23)c([N+](=O)[O-])c1 | / | / | 99.2 | / | / | .
CCC/C=C(\CCC)C(NC(=O)c1ccc(C(F)(F)F)cc1)c1ccccc1 (stereo unspecified) | / | . | / | . | . | /
CC(=O)N(C1=C(N2CCOCC2)C(=O)c2ccccc2C1=O)c1ccc(C(=O)O)cc1 | . | . | . | . | -1.0 | .
CCOc1cccc2sc(N(CCCN(C)C)C(=O)c3ccc(S(=O)(=O)N4CCCCCC4)cc3)nc12 | / | . | . | . | 149.0 | .
CC1Sc2ccc(S(=O)(=O)N(C)Cc3ccccc3)cc2NC1=O (stereo unspecified) | / | . | . | . | . | .
O=C(O)c1cc(C(=O)O)cc(-c2ccc(/C=c3/sc4nc5ccccc5n4c3=O)o2)c1 | . | 71.0[inhibitor] | . | . | 61.0[inhibitor] | .
c1ccc(C2(Cn3ccc4ccccc43)OCCO2)cc1 | . | . | . | . | 12.0 | .
COC(=O)CCSc1cc(NCCOC(C)=O)c([N+](=O)[O-])c2nonc12 | . | . | 61.5 | . | . | .
COc1cc(/C=N/NC(=O)c2sc(N)c(C#N)c2C)ccc1O | . | . | . | . | . | .
O=C(Cc1ccccc1Cl)Nc1cccc(S(=O)(=O)N2CCCCCC2)c1 | / | / | . | / | / | .
CC(C)COc1cccc(-c2cc(C(=O)N/N=C/c3ccncc3)c3ccccc3n2)c1 | / | . | 50.7 | . | . | .
COC(=O)C1=C(C)NC(=S)NC1c1ccc(-c2cccc(Cl)c2)o1 (stereo unspecified) | . | . | 51 | . | . | .
N#CC(C#N)=C(Nc1ccc(F)cc1)SCc1cccc(F)c1 | . | 3.0[inhibitor] | . | . | 4.0[inhibitor] | .
CCc1ccc2c(c1)/C(=C/C(=O)c1cccs1)C(=O)N2 | . | . | 78.1 | . | . | .
CC(C)[C@H](NS(=O)(=O)c1cccc(C(F)(F)F)c1)C(=O)OCC(N)=O | . | . | . | . | . | .
COC(=O)c1cc(=O)n(-c2ccc(F)cc2)c(=Nc2ccc(F)cc2)s1 | -4.2 | . | . | . | . | .
CC(=O)c1ccc(NC(=O)c2cccc(N3C(=O)c4ccccc4C3=O)c2)cc1 | / | . | 81 | . | . | .
COc1ccc(-n2c(SCCNCCO)nc3sc4c(c3c2=O)CCCC4)cc1 | / | . | . | 24.0 | 144.0 | .
COc1ccc(S(=O)(=O)Nc2cc(Sc3ncn[nH]3)c(O)c3ccccc23)cc1 | -4.5 | / | / | / | / | /
O=C(CSc1nc(-c2ccc(F)cc2)nc2ccc(F)cc12)Nc1cccc(C(=O)O)c1 | . | . | . | . | . | .
CC1=C(C(=O)O)N2C(=O)C(NC(=O)c3ccn(C)n3)C2SC1 (stereo unspecified) | . | . | . | . | . | .
CN1C(=O)[C@@H]2[C@@H]3C[C@@H]([C@H]4ON=C(c5ccc(Cl)cc5)[C@@H]34)[C@@H]2C1=O | . | . | . | . | . | .

Compound activity as filed in PubChem.
